Data set [1] has as its target Fructose-1,6-bisphosphatase 1 (Homo sapiens, UniProt P09467, C39S). Briefly: Inhibition of human FBPase C38S mutant expressed in Escherichia coli BL21 (DE3) using FBP as substrate incubated for 5 mins by malachite green dye based spectrophotometry. Summed up:
(§1)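 Recombinant human FBPase (wild type or point mutants) was expressed in E. coli BL21 (DE3), purified and stored in 50% glycerol at -20 °C. Reactions ran 5 min at 37 °C, and released phosphate was read by malachite green.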

Data set [2] deals with Hepatocyte. Briefly: Inhibition of lipid accumulation in C57BLKS rat Primary hepatocytes assessed as reduction in insulin and glucose-induced TC level incubated for 24 hrs. It counts as functional, cell-based. In a few lines: (§2)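 After overnight culture in DMEM, rat primary hepatocytes pretreated with compounds, then held in 25 mM glucose plus 500 nM insulin for 24 h to induce lipid accumulation. Triglyceride and total cholesterol measured with assay kits and normalized to BCA protein. Means ± SEM of four independent experiments.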

In data set [3] the test system is Hepatocyte. Briefly: Inhibition of glucose production in cAMP and Dex pre-treated C57BLKS rat Primary hepatocytes at 100 uM incubated for 3 hrs by glucose assay kit method. The data set is classed as functional. In a few lines: (§3)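 Rat primary hepatocytes cultured overnight in DMEM/10% FBS, then pretreated with compounds for 3 h in fresh medium. Switched to glucose-free DMEM with 2 mM sodium pyruvate, 20 mM sodium lactate and compound for 3 h. Medium glucose measured with a kit and normalized to BCA protein. Pathological arm adds 1 µM dexamethasone plus 200 µM cAMP for 3 h. Means ± SEM, n=4.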

Data set [4] deals with Hepatocyte. As to the kind of experiment: Inhibition of lipid accumulation in C57BLKS rat Primary hepatocytes assessed as reduction in insulin and glucose-induced TC level at 10 uM incubated for 24 hrs. It counts as functional, cell-based. In a few lines: as §2
A short description of data set [5]: Acute toxicity in C57BL/6 mouse assessed as weight loss at 600 mg/kg, po observed for 14 days. It counts as organism-based. The following applies: in vivo, 336 h. Summed up:
(§4)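 Sixteen male C57BL/6 mice, 8 weeks old, were randomised into two groups. Each group got a single oral dose on day 1, either vehicle or 600 mg/kg. Animals were watched for 14 days for mortality, body-weight loss and allergic reactions, against controls.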

Data set [6] relates to Hepatocyte. As to the kind of experiment: Cytotoxicity against C57BLKS rat Primary hepatocytes assessed as cell viability by measuring cellular protein level at 25 to 100 uM in presence of insulin and glucose by bicinchoninic acid method. It counts as cell-based. In a few lines: (§5)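 Primary hepatocytes isolated from rat, cultured overnight in DMEM with 10% FBS, then exposed to compounds. Cellular protein per group measured by bicinchoninic acid (BCA) method as a viability control. The same protein values serve to normalize glucose, TG and TC contents. Pathological stimulation where applicable: 1 µM dexamethasone plus 200 µM cAMP, or 25 mM glucose plus 500 nM insulin for 24 h. Means ± SEM, four independent experiments.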

Data set [7] relates to Hepatocyte. As to the kind of experiment: Inhibition of glucose production in C57BLKS rat Primary hepatocytes incubated for 3 hrs by glucose assay kit method. The data set is classed as functional, cell-based. Summed up: as §3
The subject of data set [8] is Hepatocyte. As to the kind of experiment: Cytotoxicity against C57BLKS rat Primary hepatocytes assessed as cell viability by measuring cellular protein level at 10 to 100 uM in presence of cAMP and Dex by bicinchoninic acid method. The data set is classed as cell-based. In a few lines:
as §5

A short description of data set [9]: Acute toxicity in C57BL/6 mouse assessed as mortality at 600 mg/kg, po observed for 14 days. The data set is classed as organism-based. To be noted: in vivo, 336 h. In a few lines: as §4
Data set [10] is described as follows: Cytotoxicity against C57BLKS rat Primary hepatocytes assessed as cell viability incubated for 6 hrs by SRB assay. It counts as cell-based, Hepatocyte. To be noted: read-out: Activity. In a few lines:
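Rat primary hepatocytes under physiological conditions exposed to compounds for 6 h. Viability read by sulforhodamine B staining. Means ± SEM of four independent experiments.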
For orientation: Sulforhodamine B stains cellular protein and so reports cell mass.

Data set [11] in a line: Acute toxicity in C57BL/6 mouse assessed as allergic action at 600 mg/kg, po observed for 14 days. It counts as organism-based. The following applies: in vivo, 336 h. In a few lines: as §4
The subject of data set [12] is Hepatocyte. Briefly: Inhibition of glucose production in C57BLKS rat Primary hepatocytes at 400 uM incubated for 3 hrs by glucose assay kit method relative to control. The data set is classed as functional. Summed up:
as §3

The subject of data set [13] is Hepatocyte. Briefly: Inhibition of glucose production in cAMP and Dex pre-treated C57BLKS rat Primary hepatocytes incubated for 3 hrs by glucose assay kit method. The data set is classed as functional, cell-based. Summed up: as §3
Data set [14] deals with Hepatocyte. Briefly: Inhibition of lipid accumulation in C57BLKS rat Primary hepatocytes assessed as reduction in insulin and glucose-induced TG level at 100 uM incubated for 24 hrs. The data set is classed as functional, cell-based. Summed up:
as §2

The subject of data set [15] is Hepatocyte. Briefly: Inhibition of lipid accumulation in C57BLKS rat Primary hepatocytes assessed as reduction in insulin and glucose-induced TG level at 10 uM incubated for 24 hrs. The data set is classed as functional, cell-based. Summed up: as §2
The target of data set [16] is T1, Fructose-1,6-bisphosphatase 1 (Homo sapiens) (UniProt P09467).
T1 sequence (whole entry): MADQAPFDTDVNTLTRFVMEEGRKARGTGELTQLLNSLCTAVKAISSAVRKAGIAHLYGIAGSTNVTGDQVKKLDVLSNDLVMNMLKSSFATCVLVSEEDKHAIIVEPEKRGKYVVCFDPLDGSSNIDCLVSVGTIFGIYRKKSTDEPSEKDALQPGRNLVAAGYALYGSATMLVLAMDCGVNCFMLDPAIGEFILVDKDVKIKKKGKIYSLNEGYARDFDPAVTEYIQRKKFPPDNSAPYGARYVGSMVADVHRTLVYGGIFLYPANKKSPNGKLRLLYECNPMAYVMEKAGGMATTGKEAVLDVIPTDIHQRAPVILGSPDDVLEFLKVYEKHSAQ
As to the kind of experiment: Binding affinity to human FBPase expressed in Escherichia coli BL21 (DE3) incubated for 2 hrs by LC-MS analysis.

For data set [17], the target named is T1, Fructose-1,6-bisphosphatase 1 (Homo sapiens). As to the kind of experiment: Inhibition of human FBPase expressed in Escherichia coli BL21 (DE3) at 10 times of IC50 using FBP as substrate incubated for 30 to 180 mins mins by malachite green dye based spectrophotometry. Summed up: (§6)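 Activity was started with 0.4 mM FBP and 0.8 mM Mg2+. Reactions were stopped with 1 M perchloric acid at 30, 60, 90, 120, 150 and 180 min, and phosphate was then detected by malachite green.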

The next data set is filed under the species Homo sapiens. As to the kind of experiment: Selectivity index, ratio of IC50 for human FBPase D127A mutant expressed in Escherichia coli BL21 (DE3) to IC50 for human FBPase expressed in Escherichia coli BL21 (DE3). In a few lines: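 IC50 values for each FBPase point mutant and for wild-type human FBPase came from the same malachite-green assay. The index is mutant IC50 divided by wild-type IC50.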

The target of data set [18] is T1, Fructose-1,6-bisphosphatase 1 (Homo sapiens). Briefly: Competitive inhibition of human FBPase expressed in Escherichia coli BL21 (DE3) using FBP as substrate incubated for 5 mins in presence of Mg2+ by malachite green dye based spectrophotometry. In a few lines:
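Malachite-green phosphate readout of human FBPase (300 nM, E. coli-expressed) in 50 mM Tris-HCl pH 7.4 with 0.4 mM FBP, 5 min at 37 °C. Compound concentration was varied at fixed Mg2+ levels, with Mg2+ raised from 1 mM to 10 mM, to assess competition with Mg2+.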

The target of data set [19] is Fructose-1,6-bisphosphatase 1 (Homo sapiens, UniProt P09467, D128A). Briefly: Inhibition of human FBPase D127A mutant expressed in Escherichia coli BL21 (DE3) using FBP as substrate incubated for 5 mins by malachite green dye based spectrophotometry. Summed up:
as §1

Data set [20] deals with T1, Fructose-1,6-bisphosphatase 1 (Homo sapiens). Briefly: Reversible inhibition of human FBPase expressed in Escherichia coli BL21 (DE3) at 20 times diluted IC50 using FBP as substrate preincubated for 30 to 180 mins followed by 20 fold compound dilution by malachite green dye based spectrophotometry. Summed up:
as §6

SMILES strings stand for the structures. Activity calls are given as the source filed them. No cut-off for these calls is given here.

Chain of Fructose-1,6-bisphosphatase 1 (Homo sapiens, UniProt P09467, C39S) (P09467 2-338 C39S limits assumed): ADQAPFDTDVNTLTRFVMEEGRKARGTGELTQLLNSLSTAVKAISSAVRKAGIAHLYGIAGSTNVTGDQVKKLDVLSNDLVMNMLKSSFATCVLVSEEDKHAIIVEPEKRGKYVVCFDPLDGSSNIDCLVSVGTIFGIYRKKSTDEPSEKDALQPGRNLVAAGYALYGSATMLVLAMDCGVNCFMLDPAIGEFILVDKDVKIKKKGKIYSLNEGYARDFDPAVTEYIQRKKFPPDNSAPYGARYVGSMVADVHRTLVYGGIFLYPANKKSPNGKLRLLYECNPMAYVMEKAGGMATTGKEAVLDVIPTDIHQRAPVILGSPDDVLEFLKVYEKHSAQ
Chain of Fructose-1,6-bisphosphatase 1 (Homo sapiens, UniProt P09467, D128A) (P09467 2-338 D128A limits assumed): as the sequence (P09467 2-338 C39S limits assumed) above, with S38C, D127A counted along it

As to `CCOC(=O)C(C)(C)Oc1ccc(F)c(/C=C/[N+](=O)[O-])c1`, the midpoint of inhibition in [1], the IC50, lay at 0.66 µM. Moreover, the inhibition entry with Hepatocyte [2], in the data set with Hepatocyte [7] and in the data set with Hepatocyte [13] was “Dose-dependent effect” each time. In addition, in the data set on Hepatocyte [3], the inhibition at 100 µM amounted to 95%. In addition, the inhibition entry with Hepatocyte [4] and in the data set with Hepatocyte [15] was “Active” each time. Further, the Activity entry (in data set [5]; in the data set on Hepatocyte [6]; in the data set with Hepatocyte [8]; in data set [9]; in [11]) was “Non-Toxic” in each case. Moreover, in [10], the viability at 6 h is greater than 80%. The compound also gave an inhibition at 400 µM with Hepatocyte [12] of 90%. In the data set with Hepatocyte [14], the inhibition entry was “inactive”.

With `N#Cc1ccc(/C=C/[N+](=O)[O-])cc1`, the IC50 in data set [1] was determined as 0.49 µM; in data set [19], 2 µM. Further, the result in data set [16] was Active. The compound also gave an inhibition in data set [17] of 100%. Besides, in the data set filed under Homo sapiens, the Ratio IC50 worked out at 5.7. For the same compound, the inhibition result in data set [18] and in [20] was “Active” each time.

With `O=[N+]([O-])/C=C/c1cccc(F)c1`, the half-inhibitory concentration (IC50) in data set [1] came to 1.2 µM; in data set [19], 4 µM. Moreover, the result in [16] was Active. This compound also came in with an inhibition in data set [17] of 100%. Further, the Ratio IC50 in the data set filed under Homo sapiens is 13. Besides, the inhibition result in data set [18] and in data set [20] was “Active” each time.

Broadly, the IC50 is the concentration at which inhibition is half-maximal. A higher IC50 goes with weaker potency in that assay. In general, inhibition refers to the change of the read-out against control, counted positive when it falls.

Source of the values: ChEMBL document CHEMBL4311987, “Discovery of novel allosteric site and covalent inhibitors of FBPase with potent hypoglycemic effects” (Eur J Med Chem, 2019).
